The record followed here is ChEMBL document CHEMBL3352485 (J Med Chem, 2014).

Where a SMILES comes first, the peptide text is derived from it. [ ]: non-standard residue; d: D form. Arg(Me) = CNC(=N)NCCC[C@H](N)C(=O)O; d4Pal = N[C@H](Cc1ccncc1)C(=O)O; azaGly = NNC(=O)O

The term clearance denotes a measure of how efficiently the substance is removed, as volume per time. Low readings indicate a low capacity for elimination, high ones a high capacity for elimination. Broadly, the Ki is the dissociation constant of the complex between target and ligand, obtained from inhibition or displacement. Read a low Ki as higher affinity. As a reminder, the fraction remaining is the share of the starting amount still present when the sample was taken. As usually defined, the AUC(0-t) is exposure summed from dosing to a finite time, without extrapolation to infinity. High values mean high exposure, low ones low exposure. As a reminder, the Tmax is the time at which the peak concentration occurs. As usually defined, the MRT is a mean duration of stay, worked out from the concentration-time curve. One may read the EC50 as the concentration at which the effect is half-maximal. A word on the Cmax: it is the highest concentration seen after dosing.

The nature of series [1]: Total clearance in Sprague-Dawley rat at 1 mg/kg, iv after 24 hrs by LC-MS/MS analysis. In kind it is ADME, organism-based. Details: dose 1 mg/kg, route intravenous. The following applies: in vivo. In a few lines: (§1)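 Male Crl:CD(SD) rats (3 per group) got a single intravenous dose of 1 mg/kg. Blood was drawn at 5, 10, 15 and 30 min and at 1, 2, 4, 8 and 24 h. Plasma proteins were removed with 0.2% formic acid/methanol and acetonitrile, and the supernatant was treated with 0.4% formic acid. Peptide was quantified by LC-MS. Noncompartmental parameters were derived per rat, reported as mean ± SD (n = 3).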

Series [2] concerns the target T1, KiSS-1 receptor (Rattus norvegicus, UniProt Q924U1). In words: Displacement of radioligand from rat KISS1R transfected in CHO cells. In kind it is cell-based.
The target of series [3] is T2, KiSS-1 receptor (Homo sapiens, UniProt Q969F8). The experiment in a line: Displacement of radioligand from human KISS1R transfected in CHO cells. In kind it is cell-based. The essentials:
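Binding used membrane fractions prepared from CHO cells expressing recombinant human KISS1R.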

Series [4] is described as follows: Stability of the compound in aqueous solution assessed as residual ratio at pH 3 up to 2 weeks by HPLC analysis relative to initial level. In kind it is physicochemical. The essentials: (§2)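 Peptides in aqueous solution at pH 1.2 (JP1, containing 10% acetonitrile), 3, 5 or 7 were kept in the dark at 37 °C for up to 2 weeks. Peptide remaining was quantified from HPLC peak area, with detection at 230–280 nm. The residual ratio (stability index) was expressed relative to the time-0 amount, taken as 100%.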

Series [5] can be described thus: AUC (0 to 24 hrs) in Sprague-Dawley rat at 1 mg/kg, sc after 24 hrs by LC-MS/MS analysis. In kind it is ADME, organism-based. Details: time < 24 hr, dose 1 mg/kg, route subcutaneous. The following applies: plasma. The essentials: (§3)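 Single subcutaneous dose of 1 mg/kg in male Crl:CD(SD) rats, n = 3 per group. Blood was sampled from 5 min to 24 h (5, 10, 15, 30 min; 1, 2, 4, 8, 24 h). Plasma was deproteinized with formic acid/methanol and acetonitrile, and peptide levels were measured by LC-MS. Noncompartmental analysis per animal gave Cmax, Tmax, AUC0-24h, MRT and BA; values are mean ± SD (n = 3).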

The nature of series [6]: Stability of the compound in aqueous solution assessed as residual ratio at pH 7 up to 1 week by HPLC analysis relative to initial level. In kind it is physicochemical. In a few lines:
as §2

Series [7] is described as follows: AUC (0 to 24 hrs) in Sprague-Dawley rat at 1 mg/kg, iv after 24 hrs by LC-MS/MS analysis. In kind it is ADME, organism-based. On the set-up: time < 24 hr, dose 1 mg/kg, route intravenous. The following applies: plasma. In a few lines:
as §1

Series [8] is described as follows: Stability of the compound in aqueous solution assessed as residual ratio at pH 5 up to 2 weeks by HPLC analysis relative to initial level. In kind it is physicochemical. In a few lines:
as §2

Series [9] deals with Rattus norvegicus. In words: Testosterone-suppressive activity in Crl:CD(SD) rat assessed as number of animal with plasma testosterone level below the limit of detection at 0.3 nmol/hr, sc through osmotic pumps measured after 6 days by RIA. In kind it is functional. In a few lines:
(§4)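 Peptide was dissolved in distilled water or 50% DMSO as 0.1–2 mM pump solutions and delivered by ALZET osmotic pumps implanted subcutaneously in the back of 9-week-old male Crl:CD(SD) rats (n = 5) under ether. Controls received distilled-water pumps. After 6 days, rats were decapitated and plasma was recovered with aprotinin/EDTA. Testosterone was measured by RIA, and the number of rats below the detection limit (0.04 ng/mL) was counted.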

Series [10] in a line: Tmax in Sprague-Dawley rat at 1 mg/kg, sc after 24 hrs by LC-MS/MS analysis. In kind it is ADME, organism-based. On the set-up: dose 1 mg/kg, route subcutaneous. Conditions: in vivo. The essentials:
as §3

Series [11] deals with Rattus norvegicus. The experiment in a line: Testosterone-suppressive activity in Crl:CD(SD) rat assessed as number of animal with plasma testosterone level below the limit of detection at 2 nmol/hr, sc through osmotic pumps measured after 6 days by RIA. In kind it is functional. In a few lines:
as §4

The subject of series [12] is Rattus norvegicus. The experiment in a line: Testosterone-suppressive activity in Crl:CD(SD) rat assessed as number of animal with plasma testosterone level below the limit of detection at 0.1 nmol/hr, sc through osmotic pumps measured after 6 days by RIA. In kind it is functional. In a few lines:
as §4

Series [13] can be described thus: C5min in Sprague-Dawley rat at 1 mg/kg, iv after 5 mins by LC-MS/MS analysis. Conditions: in vivo, read-out: Cmin.
Series [14] is described as follows: Mean residence time in Sprague-Dawley rat at 1 mg/kg, iv after 24 hrs by LC-MS/MS analysis. In kind it is ADME, organism-based. On the set-up: dose 1 mg/kg, route intravenous. Conditions: in vivo. The essentials: as §1
The target of series [15] is T2, KiSS-1 receptor. In words: Agonist activity at human KISS1R transfected in CHO cells assessed as intracellular calcium flux after 24 hrs by functional FLIPR assay. In kind it is cell-based. In a few lines:
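CHO cells stably expressing human KISS1R were seeded at 15 000 cells/mL, cultured 24 h, then loaded with fluo-3 for 1 h at 37 °C in HBSS/HEPES (pH 7.4) with probenecid and FBS. Cells were washed in HBSS with 2.5 mM probenecid. Peptides came from 1 mM DMSO stocks diluted in buffer containing probenecid, 0.2% BSA and 0.1% CHAPS. Fluorescence was recorded on FLIPR for 3 min; peak counts over 0–180 s gave agonist activity.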
For orientation: Calcium assays in cells follow changes in intracellular calcium, usually with a dye or a luminescent sensor.

Series [16] can be described thus: Volume of distribution at steady state in Sprague-Dawley rat at 1 mg/kg, iv after 24 hrs by LC-MS/MS analysis. In kind it is ADME, organism-based. Details: dose 1 mg/kg, route intravenous. The following applies: in vivo, read-out: Vdss. In a few lines: as §1
Series [17] has as its system Rattus norvegicus. In words: Testosterone-suppressive activity in Crl:CD(SD) rat assessed as number of animal with plasma testosterone level below the limit of detection at 0.5 nmol/hr, sc through osmotic pumps measured after 6 days by RIA. In kind it is functional. The essentials:
as §4

Series [18] in a line: Stability of the compound in aqueous solution (JP1) assessed as residual ratio at pH 1.2 up to 2 weeks by HPLC analysis relative to initial level. In kind it is physicochemical. The essentials: as §2
A short description of series [19]: Stability of the compound in aqueous solution assessed as residual ratio at pH 3 up to 1 week by HPLC analysis relative to initial level. In kind it is physicochemical. In a few lines:
as §2

Series [20] can be described thus: Mean residence time in Sprague-Dawley rat at 1 mg/kg, sc after 24 hrs by LC-MS/MS analysis. In kind it is ADME, organism-based. Details: dose 1 mg/kg, route subcutaneous. Conditions: in vivo. In a few lines:
as §3

A short description of series [21]: Cmax in Sprague-Dawley rat at 1 mg/kg, sc after 24 hrs by LC-MS/MS analysis. The following applies: in vivo. In kind it is ADME, organism-based. On the set-up: dose 1 mg/kg, route subcutaneous. In a few lines: as §3
Series [22] has as its target T1, KiSS-1 receptor. The experiment in a line: Agonist activity at rat KISS1R transfected in CHO cells assessed as intracellular calcium flux after 24 hrs by functional FLIPR assay. In kind it is cell-based.
A short description of series [23]: Stability of the compound in aqueous solution assessed as residual ratio at pH 7 up to 2 weeks by HPLC analysis relative to initial level. In kind it is physicochemical. In a few lines:
as §2

Series [24] can be described thus: Stability of the compound in aqueous solution (JP1) assessed as residual ratio at pH 1.2 up to 1 week by HPLC analysis relative to initial level. In kind it is physicochemical. In a few lines: as §2
The nature of series [25]: Stability of the compound in aqueous solution assessed as residual ratio at pH 5 up to 1 week by HPLC analysis relative to initial level. In kind it is physicochemical. In a few lines: as §2
Series [26] concerns Rattus norvegicus. The experiment in a line: Testosterone-suppressive activity in Crl:CD(SD) rat assessed as number of animal with plasma testosterone level below the limit of detection […], sc through osmotic pumps measured after 6 days by RIA. In kind it is functional.

T2 sequence (Q969F8 whole entry): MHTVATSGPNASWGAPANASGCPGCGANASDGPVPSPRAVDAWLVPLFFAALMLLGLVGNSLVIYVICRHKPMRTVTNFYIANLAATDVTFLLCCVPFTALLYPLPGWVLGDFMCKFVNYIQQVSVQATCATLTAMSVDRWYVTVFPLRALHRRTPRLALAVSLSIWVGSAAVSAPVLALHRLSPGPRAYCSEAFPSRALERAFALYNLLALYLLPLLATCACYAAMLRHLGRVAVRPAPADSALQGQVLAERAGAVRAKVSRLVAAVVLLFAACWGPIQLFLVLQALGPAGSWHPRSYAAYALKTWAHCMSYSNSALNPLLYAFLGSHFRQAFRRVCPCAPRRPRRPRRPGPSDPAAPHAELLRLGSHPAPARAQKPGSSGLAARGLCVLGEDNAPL
T1 sequence (Q924U1 whole entry): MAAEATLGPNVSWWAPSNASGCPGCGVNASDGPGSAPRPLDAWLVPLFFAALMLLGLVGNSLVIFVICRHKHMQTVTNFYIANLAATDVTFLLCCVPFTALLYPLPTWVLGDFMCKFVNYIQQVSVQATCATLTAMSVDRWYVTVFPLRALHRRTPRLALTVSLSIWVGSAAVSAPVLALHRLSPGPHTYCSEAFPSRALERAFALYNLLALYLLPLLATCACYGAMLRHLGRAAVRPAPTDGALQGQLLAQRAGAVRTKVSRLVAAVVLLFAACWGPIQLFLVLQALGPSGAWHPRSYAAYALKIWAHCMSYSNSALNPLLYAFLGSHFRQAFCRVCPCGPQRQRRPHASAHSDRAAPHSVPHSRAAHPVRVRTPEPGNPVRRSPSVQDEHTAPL

In [1], `CNC(=N)NCCC[C@H](NC(=O)[C@H](CC(C)C)NC(=O)NNC(=O)[C@H](Cc1ccccc1)NC(=O)[C@H](CO)NC(=O)[C@H](CC(N)=O)NC(=O)[C@@H](Cc1ccncc1)NC(=O)[C@H](N)Cc1ccc(O)cc1)C(=O)N[C@@H](Cc1ccccc1)C(N)=O` [KISS1-305] (H-[dY][d4Pal]NSF[azaGly]L[Arg(Me)]F-NH2) showed a clearance of 69.9 mL/min/kg. The Ki was 0.14 nM at KiSS-1 receptor [2] and 0.11 nM on KiSS-1 receptor [3]. Further, the amount remaining at 336 h in [4] was 100%; in series [8], 91.2%; in series [18] it was 32.8%; in series [23] it was 28%. Besides, the AUC(0-t) at 24 h in [5] worked out at 96 ng·h/mL; in series [7], 239 ng·h/mL. Moreover, the share remaining at 168 h stood at 54.9% in series [6], 99.4% in series [19], 60.3% in [24] and 94.8% in [25]. Besides, the Activity with Rattus norvegicus [9] is 0%; in the series on Rattus norvegicus [11] it was 100%; with Rattus norvegicus [12], 0 rats (n = 5); with Rattus norvegicus [17], 60%. Further, the Tmax in series [10] was 8.4 min. For the same compound, in [13], the concentration at 5 min is 969 ng/mL. For the same compound, the mean residence time MRT in series [14] is 22.8 min; in [20] it was 36.6 min. Besides, the EC50 at KiSS-1 receptor [15] came out at 2.6 nM; on KiSS-1 receptor [22], 10 nM. Besides, the Vd in series [16] is 1.58 L/kg. This compound also had a peak concentration (Cmax) in series [21] of 145 ng/mL.
With `CNC(=N)NCCC[C@H](NC(=O)[C@H](CC(C)C)NC(=O)NNC(=O)[C@H](Cc1ccccc1)NC(=O)[C@H](CO)NC(=O)[C@H](CC(N)=O)NC(=O)[C@@H](Cc1c[nH]c2ccccc12)NC(=O)[C@H](N)Cc1ccc(O)cc1)C(=O)N[C@@H](Cc1c[nH]c2ccccc12)C(N)=O`, the results for the Ki on KiSS-1 receptor [2] and on KiSS-1 receptor [3] were 0.077 nM and 0.037 nM, respectively. Moreover, the fraction remaining at 336 h came to 97.1% in series [4], 90.8% in series [8], 33.4% in [18] and 28% in series [23]. The fraction remaining at 168 h in [6] was 56.5%; in series [19] it was 98.2%; in [24] it was 60.8%; in series [25] it was 96%. The Activity in the series with Rattus norvegicus [9] is 40%; in the series with Rattus norvegicus [12], 0 rats (n = 5); in the series with Rattus norvegicus [17], 80%. Also, the EC50 on KiSS-1 receptor [15] came out at 0.51 nM; at KiSS-1 receptor [22] it was 2.3 nM.
The compound `CNC(=N)NCCC[C@H](NC(=O)[C@H](CC(C)C)NC(=O)NNC(=O)[C@H](Cc1ccccc1)NC(=O)[C@@H](NC(=O)[C@H](CC(N)=O)NC(=O)[C@@H](Cc1c[nH]c2ccccc12)NC(=O)CCc1ccc(O)cc1)[C@@H](C)O)C(=O)N[C@@H](Cc1c[nH]c2ccccc12)C(N)=O` showed a Ki on KiSS-1 receptor [3] of 0.039 nM. In addition, the Activity was 0 animals in the series on Rattus norvegicus [26] and 100% in the series with Rattus norvegicus [12]. For the same compound, the EC50 was determined as 0.3 nM at KiSS-1 receptor [15] and 1.1 nM on KiSS-1 receptor [22].
